Results from ChEMBL document CHEMBL1177816, “Epsilon substituted lysinol derivatives as HIV-1 protease inhibitors” (Bioorg Med Chem Lett, 2010).

How the values were obtained:
Protease = Protease (Human immunodeficiency virus 1, UniProt Q9YQ12); experiment: Inhibition of HIV1 protease
[1] = tested on: Human immunodeficiency virus 1; experiment: Antiviral activity against HIV1 3B infected in human MT4 cells assessed as inhibition of viral spread after 3 days by p24 antigen ELISA in presence of 10% fetal bovine serum; assay type: functional
Outline: (§1)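 MT-4 cells kept in RPMI 1640 with 10% heat-inactivated FBS were infected en masse with HIV-1 IIIb at multiplicity 0.01 for 24 h, then washed and plated. Serial twofold inhibitor dilutions were added and cultures ran 3 more days. Spread was read by p24 core antigen ELISA. Line 2 used 10% FBS; line 3 used cells resuspended in 50% normal human serum, giving a serum-adjusted IC95.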

[2] = Half life in Beagle dog at 4 mg/kg, po; assay type: ADME, organism-based, Canis lupus familiaris; design: dose 4 mg/kg, route oral; conditions: in vivo
Outline: (§2)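 Beagle dogs received 4 mg/kg orally in PEG 400. Plasma drug levels (nM) were measured over 24 h, including the 24 h trough, and oral half-life was calculated from the plasma concentration profile.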

[3] = Trough plasma concentration in Beagle dog at 4 mg/kg after 24 hrs; assay type: ADME, organism-based, Canis lupus familiaris; design: dose 4 mg/kg; outline: as §2
[4] = tested on: Human immunodeficiency virus 1; experiment: Antiviral activity against HIV1 3B infected in human MT4 cells assessed as inhibition of viral spread after 3 days by p24 antigen ELISA in presence of 50% normal human serum; assay type: functional; outline: as §1
[5] = AUC in Beagle dog at 4 mg/kg, po; assay type: ADME, organism-based, Canis lupus familiaris; design: dose 4 mg/kg, route oral; conditions: plasma; outline: as §2

Chain of Protease (Q9YQ12 whole entry): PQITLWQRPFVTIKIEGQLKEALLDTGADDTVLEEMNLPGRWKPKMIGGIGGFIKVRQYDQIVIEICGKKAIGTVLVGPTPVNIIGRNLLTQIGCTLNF

| IC50 (Protease) [nM] | half-life [2] [min] | concentration at 24 h [3] [nM] | AUC [5] [µM·h] | SMILES | Inhibition of viral spread [1] [nM] | Virucidal [4] [nM] |
| --- | --- | --- | --- | --- | --- | --- |
| 0.013 | – | – | – | COC(=O)N[C@H](C(=O)N[C@H](CO)CCC[C@@H](CO)N(CCC(C)C)S(=O)(=O)c1ccc(N)cc1)C(c1ccccc1)c1ccccc1 | 230 | – |
| 0.1 | – | – | – | COC(=O)N[C@H](C(=O)N[C@@H](CCC[C@@H](CO)N(CCC(C)C)S(=O)(=O)c1ccc(N)cc1)C(C)C)C(c1ccccc1)c1ccccc1 | 37 | – |
| 0.4 | – | – | – | COC(=O)N[C@H](C(=O)N[C@H](C)CCC[C@@H](CO)N(CCC(C)C)S(=O)(=O)c1ccc(N)cc1)C(c1ccccc1)c1ccccc1 | 98 | – |
| 0.016 | 360 | 5.1 | 1.05 | CC[C@@H](CCC[C@@H](CO)N(CCC(C)C)S(=O)(=O)c1ccc(N)cc1)NC(=O)[C@@H](NC(=O)OC)C(c1ccccc1)c1ccccc1 | 10 | 74 |
| – | – | 2 | 0.32 | COC(=O)N[C@H](C(=O)N[C@@H](C)CCC[C@@H](CO)N(CCC(C)C)S(=O)(=O)c1ccc(N)cc1)C(c1ccccc1)c1ccccc1 | 6.6 | 120 |
| 0.1 | – | – | – | CCC[C@@H](CCC[C@@H](CO)N(CCC(C)C)S(=O)(=O)c1ccc(N)cc1)NC(=O)[C@@H](NC(=O)OC)C(c1ccccc1)c1ccccc1 | 56 | – |
| 0.03 | – | – | – | COC(=O)N[C@H](C(=O)NCCCC[C@@H](CO)N(CCC(C)C)S(=O)(=O)c1ccc(N)cc1)C(c1ccccc1)c1ccccc1 | 12 | 130 |
| 0.5 | – | – | – | COC(=O)N[C@H](C(=O)NCCCC[C@@H](CO)N(CC(C)C)S(=O)(=O)c1ccc(N)cc1)C(c1ccccc1)c1ccccc1 [PPL-100] | – | – |
